From ChEMBL document CHEMBL3994628, “Coumarin derivatives as potential antitumor agents: Growth inhibition, apoptosis induction and multidrug resistance reverting activity” (Eur J Med Chem, 2017)
The source made the active and inactive calls. No cut-off for these calls is given here.

What was measured:
Homo sapiens [1] = organism: Homo sapiens; experiment: Inhibition of P-gp in human LoVo/DX cells assessed as reduction in Rhodamine123 efflux at 2.5 uM preincubated for 15 mins followed by Rhodamine123 addition measured after 1 hr by flow cytometry; type: cell-based
Outline: (§1)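 LoVo/Dx cells at 3x10^5 cells/mL in serum-free, phenol red-free medium were preincubated at room temperature for 15 min at 2.5 or 10 µM. Rhodamine 123 was then added at 2 µM for 1 h at 37 °C in the dark. After a PBS wash, fluorescence was read by flow cytometry at 488 nm excitation and 530 nm emission. Mean control fluorescence was subtracted. Verapamil served as positive control. Data are mean ± SD of ≥3 experiments.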

LoVo [2] = experiment: Growth inhibition of human LoVo cells after 24 hrs by MTT assay; type: functional, cell-based
Outline: (§2)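 Cells were plated at 2x10^4 cells/cm2 and grown in RPMI 1640 with 10% FBS and 2 mM glutamine at 37 °C. They were exposed for 24 h to 0.01-100 µM, diluted from a 10 mmol/L DMSO stock, in triplicate. MTT was then added at 0.2 mg/mL in PBS for 4 h and the formazan dissolved in DMSO. A540 was read and IC50 taken from the dose-response curve, mean ± SD. The ratio compares the IC50s of the two lines.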

Homo sapiens [3] = organism: Homo sapiens; experiment: Inhibition of P-gp in human LoVo/DX cells assessed as reduction in Rhodamine123 efflux at 2.5 to 10 uM preincubated for 15 mins followed by Rhodamine123 addition measured after 1 hr by flow cytometry relative to verapamil; type: cell-based; outline: as §1
Homo sapiens [4] = organism: Homo sapiens; experiment: Substrate activity at P-gp in human LoVo/DX cells assessed as ATP consumption at 10 uM after 2 hrs by ATPlite assay; type: cell-based
Homo sapiens [5] = organism: Homo sapiens; experiment: Inhibition of P-gp in human LoVo/DX cells assessed as reduction in Rhodamine123 efflux at 10 uM preincubated for 15 mins followed by Rhodamine123 addition measured after 1 hr by flow cytometry; type: cell-based; outline: as §1
[6] = Growth inhibition of human LoVo/DX cells after 24 hrs by MTT assay; type: functional, cell-based; outline: as §2
LoVo/DX [7] = experiment: Cell cycle arrest in human LoVo/DX cells assessed as accumulation at S phase after 24 hrs by propidium iodide staining based flow cytometry; type: functional
LoVo [8] = experiment: Cell cycle arrest in human LoVo cells assessed as accumulation at G2/M phase after 24 hrs by propidium iodide staining based flow cytometry; type: functional
LoVo [9] = experiment: Cell cycle arrest in human LoVo cells assessed as accumulation at G0/G1 phase after 24 hrs by propidium iodide staining based flow cytometry; type: functional
LoVo/DX [10] = experiment: Cytostatic activity against human LoVo/DX cells by phase contrast microscopic method; type: functional, cell-based
Outline: (§3)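 LoVo or LoVo/Dx cells were plated at 2x10^4 cells/cm2 in RPMI 1640 with 10% FBS and exposed for 24 h. Phase contrast microscopy was used to judge growth delay without cell death (cytostatic) or cell death, shown as floating cells (cytotoxic).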

LoVo/DX [11] = experiment: Induction of apoptosis in human LoVo/DX cells assessed as caspase-activation using DEVD as substrate at cytotoxic concentration after 24 hrs by fluorimetric assay; type: functional, cell-based
Outline: (§4)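 After 24 h exposure at cytotoxic concentration, DEVD-hydrolysing caspase activity was measured fluorimetrically in cell extracts. Values are given as percentage increase over untreated control, set at 100%. Data are mean ± SD of at least three independent experiments.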

LoVo [12] = experiment: Induction of apoptosis in human LoVo cells assessed as caspase-activation using DEVD as substrate at cytotoxic concentration after 24 hrs by fluorimetric assay relative to control; type: functional; outline: as §4
LoVo [13] = experiment: Cytostatic activity against human LoVo cells by phase contrast microscopic method; type: functional, cell-based; outline: as §3
[14] = Selectivity ratio of IC50 for human LoVo/DX cells to IC50 for human LoVo cells; type: functional; outline: as §2
LoVo [15] = experiment: Cytotoxic activity against human LoVo cells after 24 hrs by phase contrast microscopic method; type: functional, cell-based; outline: as §3
LoVo/DX [16] = experiment: Cytotoxic activity against human LoVo/DX cells after 24 hrs by phase contrast microscopic method; type: functional, cell-based; outline: as §3
LoVo/DX [17] = experiment: Cell cycle arrest in human LoVo/DX cells assessed as accumulation at G2/M phase at 3.6 uM after 24 hrs by propidium iodide staining based flow cytometry; type: functional
LoVo/DX [18] = experiment: Cell cycle arrest in human LoVo/DX cells assessed as accumulation at G0/G1 phase at 1.8 uM after 24 hrs by propidium iodide staining based flow cytometry; type: functional
LoVo [19] = experiment: Cell cycle arrest in human LoVo cells assessed as accumulation at G2/M phase at 3.5 to 7 uM after 24 hrs by propidium iodide staining based flow cytometry; type: functional
[20] = Induction of apoptosis in human LoVo/DX cells assessed as caspase-activation using DEVD as substrate at cytotoxic concentration after 24 hrs by fluorimetric assay relative to sensitive LoVo cells; type: functional
[21] = Selectivity ratio of IC50 for human LoVo cells to IC50 for human LoVo/DX cells; type: functional; outline: as §2
LoVo/DX [22] = experiment: Cell cycle arrest in human LoVo/DX cells assessed as accumulation at G0/G1 phase after 24 hrs by propidium iodide staining based flow cytometry; type: functional

Row | SMILES | P-gp inhibition (active/not active) (Homo sapiens [1]) | IC50 (LoVo [2]) | Activity (Homo sapiens [4]) | P-gp inhibition (active/not active) (Homo sapiens [5]) | IC50 [6] | other results
1 | COc1ccc(CCN(C)CC#C/C(C)=C/COc2ccc3ccc(=O)oc3c2)cc1OC | Active | 40 µM | inactive | Active | 15.4 µM | fold change (FC) (Homo sapiens [3]): 10
2 | C/C(C#CCN1CCN(C(c2ccc(F)cc2)c2ccc(F)cc2)CC1)=C\COc1ccc2ccc(=O)oc2c1 | Active | 47 µM | Active | Active | 60 µM | –
3 | C/C(C#CCN1CCC(n2c(=O)[nH]c3ccccc32)CC1)=C\COc1ccc2ccc(=O)oc2c1 | Active | 2.5 µM | Active | Active | 5 µM | Activity (LoVo/DX [7]): Dose-dependent effect; Activity (LoVo [8]): Dose-dependent effect; Activity (LoVo [9]): Dose-dependent effect; Activity (LoVo/DX [10]): Active; Activity (LoVo/DX [11]): Active; Activity (LoVo [12]): 19%; Activity (LoVo [13]): Active; Ratio IC50 [14]: 2; Activity (LoVo [15]): Active; Activity (LoVo/DX [16]): Active
4 | C/C(C#CCN1CCCCC1)=C\COc1ccc2ccc(=O)oc2c1 | Active | 62 µM | – | – | 33 µM | –
5 | C#C/C(C)=C/COc1ccc2ccc(=O)oc2c1 | inactive | 48 µM | – | – | 71.5 µM | –
6 | CC(C)=CCOc1ccc2ccc(=O)oc2c1 [7-PRENYLOXYCOUMARIN] | Active | 30 µM | – | – | 50.3 µM | –
7 | C/C(C#CCN1CCN(Cc2ccccc2)CC1)=C\COc1ccc2ccc(=O)oc2c1 | Active | 67.6 µM | – | – | 19.6 µM | –
8 | C/C(C#CCN1CCN(C2c3ccccc3-c3ccccc32)CC1)=C\COc1ccc2ccc(=O)oc2c1 | Active | 3.5 µM | Active | inactive | 1.8 µM | Activity (LoVo/DX [17]): Active; Activity (LoVo/DX [10]): Active; Activity (LoVo/DX [18]): Active; Activity (LoVo [19]): Active; Activity (LoVo [12]): 72%; fold change (FC) [20]: 3; Activity (LoVo [13]): Active; Activity (LoVo [15]): Active; Activity (LoVo/DX [16]): Active; Ratio IC50 [21]: 2
9 | C/C(C#CCN1CCN(c2ccccc2)CC1)=C\COc1ccc2ccc(=O)oc2c1 | Active | 41 µM | – | – | 12 µM | –
10 | COc1ccc(CCN(C)CCCC(C#N)(c2ccc(OC)c(OC)c2)C(C)C)cc1OC (stereo not given) | – | – | Active | – | – | –
11 | COc1cc2c(cc1OC)CN(CC#C/C(C)=C/COc1ccc3ccc(=O)oc3c1)CC2 | Active | 10.7 µM | inactive | Active | 10.6 µM | Activity (LoVo/DX [22]): Dose-dependent effect; Activity (LoVo [9]): Dose-dependent effect; Activity (LoVo/DX [10]): Active; Activity (LoVo/DX [11]): Active; Activity (LoVo [12]): 39%; Activity (LoVo [13]): Active; Activity (LoVo [15]): Active; Activity (LoVo/DX [16]): Active
